Measurements published in ChEMBL document CHEMBL4513216, “Probing the Open Global Health Chemical Diversity Library for Multistage-Active Starting Points for Next-Generation Antimalarials” (ACS Infect Dis, 2020).

Assay: Toxicity liver stage against HepG2, at 10uM
Format: cell-based
Design: test concentration 10 uM, cell line HepG2-A16-CD81EGFP
Conditions: human, HepG2-A16-CD81EGFP cells; read-out: INHIBITION
Procedure, shortened: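 Uninfected HepG2-A16-CD81EGFP cells, 3 × 10^3 per well, 1536-well, plated on prespotted compound at 10 μM final, parasite-free screening media added to match infected plates; puromycin 10 μM positive, DMSO 0.5% negative; run in parallel with 48 h PbLuc assay at 37 °C, 5% CO2; viability by CellTiter-Glo luminescence, normalized to controls.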

COc1ccccc1CN1CC[C@H](c2nnc(-c3cncn3C)o2)C1
cytotoxicity at 10 µM: 8.33%

CCOC(=O)CNC(=O)NCc1cccn1Cc1ccc(F)cc1
cytotoxicity at 10 µM: 11.6%

O=C(c1ccsc1)N1CCc2c(CNc3nccs3)n[nH]c2C1
cytotoxicity at 10 µM: 10.9%

Cn1cccc1C(=O)N[C@@H]1CN(S(C)(=O)=O)[C@@H]2COC[C@@H]21
cytotoxicity at 10 µM: 14.1%

Cc1ncsc1CN1CC[C@H]2OCC[C@@]2(C(=O)N2CCCO2)C1
cytotoxicity at 10 µM: -0.0653%

CCC1=N[C@@]2(CC[C@@H]3CN(S(=O)(=O)CC)C[C@@H]32)C(=O)N1CC
cytotoxicity at 10 µM: 5.22%

COCC1CN(Cc2cccnc2OC)Cc2cnn(C)c21 (stereo not given)
cytotoxicity at 10 µM: 2.69%

CC1CCN(c2nccn3c(=O)[nH]nc23)CC1
cytotoxicity at 10 µM: 6.09%

Cn1c(C(F)(F)F)nn(CCNC(=O)CSCc2ccccc2)c1=O
cytotoxicity at 10 µM: -24%

CC1CCC2(CC1)NC(=O)c1cc(Br)ccc1-n1nnnc12 (stereo not given)
cytotoxicity at 10 µM: 10.1%

CCn1nc(C)c2c1cnn2CCNS(C)(=O)=O
cytotoxicity at 10 µM: 7.55%

O=C(NCCCn1cccn1)C1(c2ccccc2)CCOCC1
cytotoxicity at 10 µM: 5.78%

O=C(COCc1nc(-c2ccncc2)no1)N1CCCC1
cytotoxicity at 10 µM: -10.7%

CC1(c2ncc(CN(CC(=O)O)Cc3ccccc3)cn2)CCCCO1 (stereo not given)
cytotoxicity at 10 µM: -3.73%

CN(C)C(=O)c1nc(-c2ccc(S(C)(=O)=O)cc2)c2cnccn12
cytotoxicity at 10 µM: 7.27%

CN(C)C(=O)N1CCN(c2ccc(Cl)nn2)C(=O)C1
cytotoxicity at 10 µM: 9.1%

Cc1nnc(NCCc2coc(-c3ccccc3)n2)c(C#N)c1C
cytotoxicity at 10 µM: -14.3%

CC(C)c1nc(S(=O)(=O)Nc2ccnn2C2CCCC2)c[nH]1
cytotoxicity at 10 µM: -3.36%

COc1cccc(CC(C)NC(=O)NCCc2cccnc2)c1 (stereo not given)
cytotoxicity at 10 µM: -11%

CCN1CC(COC(=O)c2cccc(Br)c2)CC1=O (stereo not given)
cytotoxicity at 10 µM: 4.91%

OCc1cc2ccccc2nc1N1CCCC1
cytotoxicity at 10 µM: -8.82%

O=C(NCc1cccnc1)NCC(O)c1ccccc1C(F)(F)F (stereo not given)
cytotoxicity at 10 µM: 1.5%

CCC(O)CN(CC(=O)Nc1cc(C)no1)c1ccccc1 (stereo not given)
cytotoxicity at 10 µM: -2.59%

CC(=O)Nc1ccc(C(=O)N2CCOc3nc(C)ccc32)cc1
cytotoxicity at 10 µM: 2.81%

O=C(c1ccncc1F)N1CCCC1c1nc(-c2ccccc2)n[nH]1 (stereo not given)
cytotoxicity at 10 µM: 1.34%

CSc1ccsc1C(=O)NS(=O)(=O)c1cccc(C#N)c1
cytotoxicity at 10 µM: 7.49%

Cc1nnc(SC2CCN(c3sccc3C#N)C2=O)s1 (stereo not given)
cytotoxicity at 10 µM: -7.22%

Cc1cc(C)n(CC2CCCN2C(=O)Cc2csc(C)n2)n1 (stereo not given)
cytotoxicity at 10 µM: 9.3%

COCCN(Cc1sccc1C)Cc1nccn1CCOC
cytotoxicity at 10 µM: 2.33%

O=C(NCCOCCO)[C@@]12CNC[C@@H]1CN(C1CCCC1)C2
cytotoxicity at 10 µM: -16.4%

Cc1cn(CC(=O)Nc2cc(C(C)(C)C)nn2C)cn1
cytotoxicity at 10 µM: 0.79%

O=C(N[C@@H]1CCNC[C@H]1O)c1ccccc1OC(F)(F)C(F)F
cytotoxicity at 10 µM: -3.28%

CCn1cc(C(=O)N2CCCC(c3[nH]ncc3S(C)(=O)=O)C2)cn1 (stereo not given)
cytotoxicity at 10 µM: 8.42%

O=C(NCc1ccco1)N1CCN(Cc2ccc3c(c2)CCO3)CC1
cytotoxicity at 10 µM: -2.83%

CN(C)C(=O)CS(=O)(=O)Cc1cc(Cl)c2c(c1)OCCO2
cytotoxicity at 10 µM: 1.38%

Cc1cnn(CC2CN(CC(=O)Nc3cc(C)on3)CCO2)c1 (stereo not given)
cytotoxicity at 10 µM: -7.3%

CCCc1nc(CN2CCCC2Cn2cncn2)no1 (stereo not given)
cytotoxicity at 10 µM: -2%

COCCCNC(=O)N1CCC(CNC(=O)c2cnn(C)c2)CC1
cytotoxicity at 10 µM: -1.3%

Cc1ccc(N2CCCC(NCc3ccc(C)s3)C2)nn1 (stereo not given)
cytotoxicity at 10 µM: -2.51%

Cc1cn2c(n1)CCC(NC(=O)c1cc(Br)cn1C)C2 (stereo not given)
cytotoxicity at 10 µM: 3.18%

CS(=O)(=O)NC1CCCN(C(=O)NCc2cc[nH]n2)C1 (stereo not given)
cytotoxicity at 10 µM: 4.14%

Cc1ccc(CN2CCn3cc(CNC(=O)c4cnn(C)c4)nc3C2)s1
cytotoxicity at 10 µM: 1.13%

COCCN1CCn2cc(CNC(=O)c3cnn(C)c3)nc2C1
cytotoxicity at 10 µM: -3.09%

COCCN1C[C@@H]2[C@@H](OC)CCN(Cc3cccs3)[C@@H]2C1
cytotoxicity at 10 µM: 3.86%

CCS(=O)(=O)NC[C@]12COC[C@H]1CN(Cc1cccnc1OC)C2
cytotoxicity at 10 µM: 1.97%
